Results: ChEMBL document CHEMBL1138153, “N-substituted 4beta-methyl-5-(3-hydroxyphenyl)-7alpha-amidomorphans are potent, selective kappa opioid receptor antagonists” (J Med Chem, 2006)

How the values were obtained:
[1] = target: Kappa-type opioid receptor (Homo sapiens) (UniProt P41145); experiment: Inhibition of U69,593 stimulated [35S]GTP-gamma-S binding to cloned human kappa opioid receptor expressed in CHO cells; assay type: functional, cell-based
Procedure, shortened: (§1)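 Antagonism measured as a rightward shift of the agonist concentration–response curve for [35S]GTPγS binding in CHO cells expressing the cloned human receptor. Curves were run with and without one fixed concentration of test compound. Ke = [L]/(DR − 1), where [L] is the test compound concentration and DR is the ratio of agonist EC50 with versus without test compound.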

[2] = target: Opioid receptors; delta & kappa (Homo sapiens) (UniProt P41145+P41143); experiment: Selectivity for human kappa opioid receptor over human delta opioid receptor; assay type: protein assay
[3] = target: Mu-type opioid receptor (Homo sapiens) (UniProt P35372); experiment: Inhibition of DAMGO stimulated [35S]GTP-gamma-S binding to cloned human mu opioid receptor expressed in CHO cells; assay type: functional, cell-based; procedure, shortened: as §1
[4] = target: Opioid receptors; mu & kappa (Homo sapiens) (UniProt P41145+P35372); experiment: Selectivity for human kappa opioid receptor over human mu opioid receptor; assay type: protein assay
[5] = target: Delta-type opioid receptor (Homo sapiens) (UniProt P41143); experiment: Inhibition of DPDPE stimulated [35S]GTP-gamma-S binding to cloned human delta opioid receptor expressed in CHO cells; assay type: functional, cell-based; procedure, shortened: as §1
Delta-type opioid receptor (Homo sapiens), sequence (P41143 whole entry): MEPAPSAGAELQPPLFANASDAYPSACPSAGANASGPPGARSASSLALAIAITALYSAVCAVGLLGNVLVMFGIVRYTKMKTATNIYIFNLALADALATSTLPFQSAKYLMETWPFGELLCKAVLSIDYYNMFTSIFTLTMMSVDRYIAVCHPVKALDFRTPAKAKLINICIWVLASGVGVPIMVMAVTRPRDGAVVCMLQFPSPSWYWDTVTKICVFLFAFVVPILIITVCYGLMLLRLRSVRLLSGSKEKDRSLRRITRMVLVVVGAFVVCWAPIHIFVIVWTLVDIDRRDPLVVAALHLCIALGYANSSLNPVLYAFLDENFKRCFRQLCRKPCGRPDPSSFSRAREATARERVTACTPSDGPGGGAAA

Opioid receptors; mu & kappa (Homo sapiens), sequence (P35372 whole entry, looked up): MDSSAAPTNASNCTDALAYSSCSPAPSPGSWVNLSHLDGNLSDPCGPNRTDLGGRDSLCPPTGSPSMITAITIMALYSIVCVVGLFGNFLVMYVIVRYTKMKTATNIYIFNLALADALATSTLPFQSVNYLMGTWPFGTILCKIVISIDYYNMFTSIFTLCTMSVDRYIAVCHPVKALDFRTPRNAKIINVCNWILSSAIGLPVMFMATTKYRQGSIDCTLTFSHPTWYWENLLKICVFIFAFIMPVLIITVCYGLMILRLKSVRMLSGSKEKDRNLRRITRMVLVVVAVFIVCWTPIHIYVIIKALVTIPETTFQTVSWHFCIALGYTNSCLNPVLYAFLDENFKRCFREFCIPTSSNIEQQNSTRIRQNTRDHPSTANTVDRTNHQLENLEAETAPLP
Opioid receptors; mu & kappa (Homo sapiens), sequence (P41145 whole entry, looked up): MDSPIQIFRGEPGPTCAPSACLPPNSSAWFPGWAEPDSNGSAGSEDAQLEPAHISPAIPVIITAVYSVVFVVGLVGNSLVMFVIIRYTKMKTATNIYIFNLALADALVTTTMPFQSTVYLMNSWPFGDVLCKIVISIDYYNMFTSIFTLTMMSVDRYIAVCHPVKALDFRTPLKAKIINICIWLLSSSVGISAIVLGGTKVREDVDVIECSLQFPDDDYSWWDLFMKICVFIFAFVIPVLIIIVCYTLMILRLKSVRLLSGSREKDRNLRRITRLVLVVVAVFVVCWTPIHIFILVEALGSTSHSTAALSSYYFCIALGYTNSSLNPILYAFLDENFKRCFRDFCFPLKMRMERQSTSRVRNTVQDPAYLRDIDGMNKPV
Mu-type opioid receptor (Homo sapiens), sequence (P35372 whole entry): as the sequence (P35372 whole entry, looked up) above
Opioid receptors; delta & kappa (Homo sapiens), sequence (P41143 whole entry, looked up): as the sequence (P41143 whole entry) above
Opioid receptors; delta & kappa (Homo sapiens), sequence (P41145 whole entry, looked up): as the sequence (P41145 whole entry, looked up) above
Kappa-type opioid receptor (Homo sapiens), sequence (P41145 whole entry): as the sequence (P41145 whole entry, looked up) above

| Structure (SMILES) | Ke [1] [nM] | Ratio Ke [2] | Ke [3] [nM] | Ratio Ke [4] | Ke [5] [nM] |
| --- | --- | --- | --- | --- | --- |
| CC1CN(CCCc2ccccc2)C2C[C@H](NC(=O)CCN3CCc4ccccc4C3)CC1(c1cccc(O)c1)C2 (stereo partly specified) | 0.09 | 144 | 48 | 533 | 13 |
| Cc1ccccc1CCN1CC(C)C2(c3cccc(O)c3)CC1C[C@H](NC(=O)CCN1CCc3ccccc3C1)C2 (stereo partly specified) | 0.04 | 625 | 28 | 700 | 25 |
| CC1CN(CCCc2ccccc2)C2C[C@H](NC(=O)CCN3CCN(C)CC3)CC1(c1cccc(O)c1)C2 (stereo partly specified) | 0.87 | 214 | 82 | 94 | 186 |
| CC1CN(CCCc2ccccc2)C2C[C@H](NC(=O)CCN3CCc4ccc(O)cc4C3)CC1(c1cccc(O)c1)C2 (stereo partly specified) | 0.09 | 689 | 52 | 578 | 62 |
| CC(C)[C@@H](CN1CC[C@@](C)(c2cccc(O)c2)[C@@H](C)C1)NC(=O)[C@H]1Cc2ccc(O)cc2CN1 | 0.02 |  |  |  |  |
| COc1cc2c(cc1OC)CN(CCC(=O)N[C@H]1CC3CC(c4cccc(O)c4)(C1)C(C)CN3CCCc1ccccc1)CC2 (single isomer, unassigned; (-)) | 0.54 | 74 | 218 | 404 | 40 |
| CC1CN(CCCc2ccccc2)C2C[C@H](NC(=O)CCN3CCCCC3)CC1(c1cccc(O)c1)C2 (stereo partly specified) | 0.24 | 138 | 42 | 175 | 33 |
| CC1CN(CCCc2ccco2)C2C[C@H](NC(=O)CCN3CCc4ccccc4C3)CC1(c1cccc(O)c1)C2 (stereo partly specified) | 0.32 | 163 | 35 | 109 | 52 |
| CCCCCCN1CC(C)C2(c3cccc(O)c3)CC1C[C@H](NC(=O)CCN1CCc3ccccc3C1)C2 (stereo partly specified) | 0.2 | 725 | 103 | 515 | 145 |
| Cc1ccccc1CN1CC(C)C2(c3cccc(O)c3)CC1C[C@H](NC(=O)CCN1CCc3ccccc3C1)C2 (stereo partly specified) | 6.1 | > 82 | > 500 | > 82 | > 500 |
| CC1CN(CCCc2cccs2)C2C[C@H](NC(=O)CCN3CCc4ccccc4C3)CC1(c1cccc(O)c1)C2 (stereo partly specified) | 1.8 | 11 | 25 | 14 | 19 |
| CC1CN(CCCc2ccsc2)C2C[C@H](NC(=O)CCN3CCc4ccccc4C3)CC1(c1cccc(O)c1)C2 (stereo partly specified) | 1.1 | 26 | 52 | 47 | 29 |
| CC1CCN(CCC(=O)N[C@H]2CC3CC(c4cccc(O)c4)(C2)C(C)CN3CCCc2ccccc2)CC1 (stereo partly specified) | 0.47 | 666 | 176 | 374 | 313 |
| COc1ccc2c(c1)CN(CCC(=O)N[C@H]1CC3CC(c4cccc(O)c4)(C1)C(C)CN3CCCc1ccccc1)CC2 (stereo partly specified) | 0.28 | 125 | 28 | 100 | 35 |
| CC1CN(CCCc2ccccc2)C2C[C@H](NC(=O)CCN3CCc4c(O)cccc4C3)CC1(c1cccc(O)c1)C2 (stereo partly specified) | 0.07 | 357 | 4.6 | 66 | 25 |
| CC1CN(CCCc2ccccc2)C2C[C@H](NC(=O)CCN3CCc4cc(O)ccc4C3)CC1(c1cccc(O)c1)C2 (stereo partly specified) | 0.3 | 107 | 26 | 87 | 32 |
| Cc1ccccc1CCCN1CC(C)C2(c3cccc(O)c3)CC1C[C@H](NC(=O)CCN1CCc3ccccc3C1)C2 (stereo partly specified) | 0.2 | 100 | 41 | 205 | 20 |
| CC1CN(CCCc2ccccc2)C2C[C@H](NC(=O)CCN3CCOCC3)CC1(c1cccc(O)c1)C2 (stereo partly specified) | 2.2 | 35 | 259 | 118 | 77 |
| COc1ccc2c(c1)CCN(CCC(=O)N[C@H]1CC3CC(c4cccc(O)c4)(C1)C(C)CN3CCCc1ccccc1)C2 (stereo partly specified) | 0.12 | 350 | 261 | 2180 | 42 |
